Measurements from ChEMBL document CHEMBL1275527, “A nonsense mutation in the ERG6 gene leads to reduced susceptibility to polyenes in a clinical isolate of Candida glabrata” (2008).
Values after ≈ are worked out from the molar mass of the structure shown. Active and inactive are the calls of the source. No cut-off for these calls is given here.

Legend:
[1] = test system: Nakaseomyces glabratus; assay: Antifungal activity against Candida glabrata isolate 21229 with missense mutation in ERG6 gene at 2 mM; type: functional, organism-based
In short: (§1)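 Compound incorporated at 2 mM into YEPD agar. Cell suspensions at 10^7 down to 10^3 cells per ml were spotted at 10 µl each, dried and incubated 48 h at 37°C. Growth was compared with spots on YEPD agar without inhibitor.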

[2] = test system: Nakaseomyces glabratus; assay: Antifungal activity against Candida glabrata isolate 21230 at 2 mM; type: functional, organism-based; in short: as §1
[3] = test system: Nakaseomyces glabratus; assay: Antifungal activity against wild-type Candida glabrata isolate 21231 by Etest method; type: functional
[4] = test system: Nakaseomyces glabratus; assay: Antifungal activity against Candida glabrata isolate 21230 with silent mutation in ERG4, ERG5 genes and nonsense mutation in ERG6 gene by Etest method; type: functional
[5] = test system: Nakaseomyces glabratus; assay: Antifungal activity against Candida glabrata isolate 21230C by disk diffusion method; type: functional
In short: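 The strain is the ura3 derivative of clinical isolate 21230 complemented with a centromeric plasmid carrying wild-type ERG6, tested as for the parent isolate. Isolates were maintained on YEPD agar.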

[6] = test system: Nakaseomyces glabratus; assay: Antifungal activity against Candida glabrata isolate 21230 with silent mutations in ERG4, ERG5 genes and nonsense mutation in ERG6 gene by disk diffusion method; type: functional
[7] = test system: Nakaseomyces glabratus; assay: Antifungal activity against wild-type Candida glabrata isolate 21231 by disk diffusion method; type: functional

Compound | Activity [1] | Activity [2] | MIC [3] | MIC [4] | inhibition zone (IZ) [5] | inhibition zone (IZ) [6] | inhibition zone (IZ) [7]
Cn1c(=O)c2c(ncn2C)n(C)c1=O | Active | Active | – | – | – | – | –
C[C@@H]1[C@H](O)[C@@H](C)/C=C/C=C/C=C/C=C/C=C/C=C/C=C/[C@H](O[C@@H]2O[C@H](C)[C@@H](O)[C@H](N)[C@@H]2O)C[C@@H]2O[C@](O)(C[C@@H](O)C[C@@H](O)[C@H](O)CC[C@@H](O)C[C@@H](O)CC(=O)O[C@H]1C)C[C@H](O)[C@H]2C(=O)O [AMPHOTERICIN B] | – | – | 0.047 µg/mL (≈ 0.0509 µM) | 0.125 µg/mL (≈ 0.135 µM) | 29 mm | 13 mm | 27 mm
Clc1ccc(COC(Cn2ccnc2)c2ccc(Cl)cc2Cl)cc1 (stereo not drawn) [ECONAZOLE] | – | – | – | – | – | 35 mm | 25 mm
OC(Cn1cncn1)(Cn1cncn1)c1ccc(F)cc1F [FLUCONAZOLE] | – | – | 6 µg/mL (≈ 19.6 µM) | 1 µg/mL (≈ 3.27 µM) | – | 29 mm | 21 mm
CC(=O)N1CCN(c2ccc(OCC3COC(Cn4ccnc4)(c4ccc(Cl)cc4Cl)O3)cc2)CC1 (stereo not drawn) [KETOCONAZOLE] | – | – | 0.19 µg/mL (≈ 0.358 µM) | 0.064 µg/mL (≈ 0.12 µM) | – | 43 mm | 33 mm
Clc1ccc(COC(Cn2ccnc2)c2ccc(Cl)cc2Cl)c(Cl)c1 (stereo not drawn) [MICONAZOLE] | – | – | – | – | – | 29 mm | 21 mm
C[C@@H](c1ncncc1F)[C@](O)(Cn1cncn1)c1ccc(F)cc1F [VORICONAZOLE] | – | – | – | – | – | 39 mm | 30 mm
NYSTATIN | – | – | – | – | – | 19 mm | 31 mm
